Assays:
[1] = target: T1, Amine oxidase [flavin-containing] B (Homo sapiens, UniProt P27338); assay: Inhibition of human recombinant monoamine oxidase-B assessed as kynuramine conversion to 6-hydroxyquinoline after 20 mins by fluorescence spectrophotometric analysis
T1 sequence (P27338 whole entry): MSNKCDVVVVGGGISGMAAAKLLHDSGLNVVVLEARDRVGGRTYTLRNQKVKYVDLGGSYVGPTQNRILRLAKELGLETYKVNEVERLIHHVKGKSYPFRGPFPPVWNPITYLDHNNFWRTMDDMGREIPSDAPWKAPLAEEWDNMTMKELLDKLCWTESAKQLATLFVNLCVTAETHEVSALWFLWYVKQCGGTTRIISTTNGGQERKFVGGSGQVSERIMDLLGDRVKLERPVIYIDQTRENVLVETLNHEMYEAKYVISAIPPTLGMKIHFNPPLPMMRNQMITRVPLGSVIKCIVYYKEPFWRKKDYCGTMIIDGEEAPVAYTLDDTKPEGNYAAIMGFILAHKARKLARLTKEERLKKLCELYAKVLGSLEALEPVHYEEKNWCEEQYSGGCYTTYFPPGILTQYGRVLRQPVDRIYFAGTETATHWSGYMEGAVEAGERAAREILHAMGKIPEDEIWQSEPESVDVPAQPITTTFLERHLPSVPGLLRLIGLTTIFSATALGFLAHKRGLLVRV

[2] = target: T2, Amine oxidase [flavin-containing] A (Homo sapiens, UniProt P21397); assay: Inhibition of human recombinant monoamine oxidase-A assessed as kynuramine conversion to […] after 20 mins by fluorescence spectrophotometric analysis
T2 sequence (P21397 whole entry): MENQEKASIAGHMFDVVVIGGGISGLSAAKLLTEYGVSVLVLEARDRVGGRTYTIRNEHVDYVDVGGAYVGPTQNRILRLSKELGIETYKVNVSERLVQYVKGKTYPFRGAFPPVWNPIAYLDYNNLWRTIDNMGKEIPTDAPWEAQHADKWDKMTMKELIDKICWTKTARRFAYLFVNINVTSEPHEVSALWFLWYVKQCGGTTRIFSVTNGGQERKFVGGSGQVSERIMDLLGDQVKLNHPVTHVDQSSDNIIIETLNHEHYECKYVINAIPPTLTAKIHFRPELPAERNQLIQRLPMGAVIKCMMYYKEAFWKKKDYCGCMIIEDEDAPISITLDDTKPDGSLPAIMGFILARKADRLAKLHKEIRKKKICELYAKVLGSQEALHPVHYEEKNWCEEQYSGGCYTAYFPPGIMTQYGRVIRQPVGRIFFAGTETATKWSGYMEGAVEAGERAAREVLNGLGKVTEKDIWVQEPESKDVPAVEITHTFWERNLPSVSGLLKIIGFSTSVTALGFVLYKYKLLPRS

[3] = organism: Homo sapiens; assay: Selectivity index, ratio of IC50 for human recombinant monoamine oxidase-A to IC50 for human recombinant monoamine oxidase-B
In short: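 Selectivity for MAO-B, given as IC50(MAO-A)/IC50(MAO-B). Both IC50s came from recombinant human enzymes, with kynuramine oxidation to fluorescent […] read at ex 310 / em 400 nm in alkaline medium.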

[4] = target: T2, Amine oxidase [flavin-containing] A; assay: (§1) Reversible inhibition of human recombinant monoamine oxidase-A using kynuramine as substrate assessed as residual enzyme activity treated at 10 times IC50 preincubated for 30 mins prior to substrate addition followed by 100 fold dilution measured after 20 mins by fluorescence spectrophotometric analysis relative to control
[5] = target: T2, Amine oxidase [flavin-containing] A; assay: as §1, with “at 100” for “at 10”
[6] = target: T2, Amine oxidase [flavin-containing] A; assay: Competitive inhibition of human recombinant monoamine oxidase-A using kynuramine as substrate by Cheng and Prusoff equation analysis
[7] = target: T2, Amine oxidase [flavin-containing] A; assay: Competitive inhibition of human recombinant monoamine oxidase-A using kynuramine as substrate by Lineweaver-Burk plot analysis
In short: (§2)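 Recombinant human MAO-A or MAO-B with kynuramine as substrate. Initial rates were recorded at 4 substrate concentrations, without inhibitor and with three inhibitor concentrations. Lineweaver–Burk (1/v vs 1/[S]) plots were built from these rates. Product […] was read by fluorescence in alkaline medium (ex 310 nm, em 400 nm).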

[8] = target: T1, Amine oxidase [flavin-containing] B; assay: as §1, with “monoamine oxidase-B” for “monoamine oxidase-A”, “at 100” for “at 10”
[9] = target: T1, Amine oxidase [flavin-containing] B; assay: Quasi-reversible inhibition of human recombinant monoamine oxidase-B using kynuramine as substrate treated at 10 to 100 times IC50 preincubated for 30 mins prior to substrate addition followed by 100 fold dilution measured after 20 mins by fluorescence spectrophotometric analysis
[10] = target: T1, Amine oxidase [flavin-containing] B; assay: Competitive inhibition of human recombinant monoamine oxidase-B using kynuramine as substrate by Cheng and Prusoff equation analysis
[11] = target: T1, Amine oxidase [flavin-containing] B; assay: Competitive inhibition of human recombinant monoamine oxidase-B using kynuramine as substrate by Morrison equation analysis
[12] = target: T1, Amine oxidase [flavin-containing] B; assay: as §1, with “oxidase-B” for “oxidase-A”
[13] = target: T1, Amine oxidase [flavin-containing] B; assay: Competitive inhibition of human recombinant monoamine oxidase-B using kynuramine as substrate by Lineweaver-Burk plot analysis; in short: as §2
[14] = target: T3, Amine oxidase [flavin-containing] B (Rattus norvegicus, UniProt P19643); assay: Inhibition of rat brain monoamine oxidase-B
T3 sequence (P19643 whole entry): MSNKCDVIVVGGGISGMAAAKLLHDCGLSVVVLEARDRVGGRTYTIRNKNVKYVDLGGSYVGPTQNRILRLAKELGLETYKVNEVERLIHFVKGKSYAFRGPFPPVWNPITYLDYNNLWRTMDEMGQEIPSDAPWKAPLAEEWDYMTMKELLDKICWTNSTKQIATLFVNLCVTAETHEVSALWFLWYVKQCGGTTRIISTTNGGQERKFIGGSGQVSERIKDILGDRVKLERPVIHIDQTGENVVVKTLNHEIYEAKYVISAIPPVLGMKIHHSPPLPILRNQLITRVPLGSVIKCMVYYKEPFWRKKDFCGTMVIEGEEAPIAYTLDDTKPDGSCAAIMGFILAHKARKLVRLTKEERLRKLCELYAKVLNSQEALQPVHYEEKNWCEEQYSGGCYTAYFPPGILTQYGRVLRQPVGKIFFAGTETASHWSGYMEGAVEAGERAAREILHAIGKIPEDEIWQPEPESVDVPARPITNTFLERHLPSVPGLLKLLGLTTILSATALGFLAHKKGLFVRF

[15] = target: T1, Amine oxidase [flavin-containing] B; assay: Ratio of phthalide IC50 to compound IC50 for human recombinant monoamine oxidase-B
[16] = target: T1, Amine oxidase [flavin-containing] B; assay: Inhibition of human recombinant monoamine oxidase-B assessed as kynuramine conversion to […] at 100 uM after 20 mins by fluorescence spectrophotometric analysis
[17] = target: T2, Amine oxidase [flavin-containing] A; assay: as §1, with “Irreversible” for “Reversible”

SMILES | IC50 [1] [nM] | IC50 [2] [nM] | Ratio IC50 [3] | also measured
Cc1ccc(CCOc2ccc3c(c2)C(=O)OC3)cc1 | 81 | 7330 | 90 | –
O=C1OCc2ccc(OCCc3ccccc3)cc21 | 47 | 3210 | 68 | –
O=C1OCc2ccc(OCc3ccccc3)cc21 | 24 | 1190 | 50 | IC50 [14]: 230 nM; Ratio IC50 [15]: 1000
O=C1OCc2ccc(OCCOc3ccccc3)cc21 | 18 | 1910 | 106 | –
O=C1OCc2ccccc21 | 28600 | 44900 | 1.6 | –
O=C1OCc2ccc(NCc3ccccc3)cc21 | – | 59900 | – | inhibition (INH) [16]: Not Active
C#CCN(C)Cc1ccccc1 [PARGYLINE] | – | – | – | Activity [17]: 1%
O=C1OCc2ccc(OCCc3ccc(F)cc3)cc21 | 68 | 1070 | 16 | –
Cc1ccc(COc2ccc3c(c2)C(=O)OC3)cc1 | 9 | 1060 | 118 | –

Further molecules by falling IC50 [2], results first:

IC50 [1] [nM] | IC50 [2] [nM] | Ratio IC50 [3] | SMILES | also measured
3.5 | 629 | 180 | O=C1OCc2ccc(OCc3cccc(Br)c3)cc21 | –
6.4 | 542 | 84 | O=C1OCc2ccc(OCc3ccc(F)cc3)cc21 | –
48 | 498 | 10 | O=C1OCc2ccc(OCCc3ccc(Cl)cc3)cc21 | –
1.8 | 344 | 189 | O=C1OCc2ccc(OCc3ccc(I)cc3)cc21 | –
7.4 | 323 | 43 | O=C1OCc2ccc(OCCOc3ccc(F)cc3)cc21 | –
1.4 | 304 | 214 | O=C1OCc2ccc(OCc3ccc(C(F)(F)F)cc3)cc21 | Activity [8]: 14%; inhibition (INH) [9]: Active; Ki [10]: 0.6 nM; Ki [11]: 0.46 nM; Activity [12]: 68%; Ki [13]: 0.7 nM
12 | 240 | 20 | O=C1OCc2ccc(OCCOc3ccc(Br)cc3)cc21 | –
2.4 | 227 | 96 | O=C1OCc2ccc(OCc3ccc(Br)cc3)cc21 | –
12 | 185 | 16 | O=C1OCc2ccc(OCC3CCCCC3)cc21 | –
2.8 | 172 | 61 | O=C1OCc2ccc(OCc3ccc(Cl)cc3)cc21 | –
11 | 137 | 13 | O=C1OCc2ccc(OCCOc3ccc(Cl)cc3)cc21 | –
6.2 | 96 | 16 | O=C1OCc2ccc(OCCCc3ccccc3)cc21 | Activity [4]: 86%; Activity [5]: 45%; Ki [6]: 25 nM; Ki [7]: 62 nM

From ChEMBL document CHEMBL2390879, “Inhibition of monoamine oxidase by phthalide analogues” (Bioorg Med Chem Lett, 2013)
